# Article PMC9049141 (RSC Advances, 2020)
# Square brackets hold non-standard residues; d marks the D form. Ends that are not written are not given here. * marks the point of attachment. FITC = O=C1OC2(c3ccc(O)cc3Oc3cc(O)ccc32)c2ccc(NC(=S)*)cc21; Stearoyl = CCCCCCCCCCCCCCCCCC(=O)*; Palmitoyl = CCCCCCCCCCCCCCCC(=O)*; Myristoyl = CCCCCCCCCCCCCC(=O)*; Aib = CC(C)(N)C(=O)O; Ahx = NCCCCCC(=O)O
# Experiments:
# [1] = molecular target: HSA (Homo sapiens, UniProt P02768); assay: Albumin binding affinity by surface plasmon resonance; settings: for k a / k d: SPR, BIAcoT200 system, HSA; for Kd: human, HSA (human serum albumin), surface plasmon resonance
# [2] = Plasma stability test in human plasma with or without HSA; format: in vitro ADME
# Method in brief: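 Albumin-depleted human plasma was prepared with a blue-dye albumin removal kit. Test peptides at a final 1 mg L−1 were incubated at 37 °C in human plasma with or without HSA. Samples were taken at time points from 0 to 144 h and analysed by LC-MS/MS.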
# [3] = test system: db/db mice; assay: Oral glucose tolerance test; format: in vivo
# Method in brief: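 Male db/db mice were fasted overnight and split into five groups. They received saline or test compound s.c. at 10, 30, 90 or 150 nmol kg−1, half an hour before an oral glucose load of 2.0 g kg−1. Blood glucose was read by handheld glucometer before and 15, 30, 60 and 120 min after the load. Data are mean ± SD with one-way ANOVA.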
# [4] = test system: GK rats; assay: Modified multiple OGTTs; format: in vivo
# Method in brief: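 Male GK rats (purchased at 6–8 weeks) got one s.c. dose of saline, test compound (10, 30, 90 nmol kg−1) or a reference GLP-1 analog (90 nmol kg−1). Repeated oral glucose challenges followed, the first at 0.5 h after dosing. Glucose was read by glucometer. AUCs were taken for 0–2, 72–74 and 144–146 h, and the percent AUC reduction was calculated versus saline.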
# [5] = test system: db/db mice; assay: Hypoglycemic duration test; format: in vivo; settings: non-fasted db/db mice
# Method in brief: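 Non-fasted db/db mice with free food and water got one s.c. dose of saline, a reference GLP-1 analog (90 nmol kg−1) or test compound (10, 30, 90 nmol kg−1). Tail-vein blood was sampled at 0, 0.5, 1, 2, 4, 8, 24, 36, 48, 72, 120, 168 and 216 h, with glucose by glucometer. Hypoglycemic duration was the time BGL stayed under 8.35 mmol L−1. Data are mean ± SD; one-way ANOVA.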
# [6] = Pharmacokinetic study in rhesus monkey; format: in vivo; settings: plasma, sc
# Method in brief: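 Male rhesus monkeys received one s.c. dose of test compound at 10, 30 or 90 nmol kg−1. Blood was drawn pre-dose and at 1, 2, 4, 8, 24, 36, 48, 72, 96, 120, 144 and 168 h. Intact peptide and free GLP-1 (A8Aib) in plasma were quantified by LC-MS/MS.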
# [7] = test system: db/db mice; assay: Chronic in vivo study, 8 weeks, db/db mice; settings: for ALT / AST / HDL / LDL / LDL/HDL / TC / TG: db/db mice serum, 8 weeks twice-weekly s.c.; for decrease of OGTT AUC after 8 week treatment compared with day 0: n = 8
# Method in brief: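 Male db/db mice (purchased at 6–8 weeks, housed six per cage, 12 h light–dark) got twice-weekly s.c. saline, a reference GLP-1 analog (90 nmol kg−1) or test compound (10, 30, 90 nmol kg−1) for eight weeks. Blood biochemical parameters were measured on an automatic biochemical analyzer. Pancreas was paraffin-embedded and H&E-stained. Data are mean ± SD; one-way ANOVA, P < 0.05.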
# [8] = human plasma without albumin (HSA-free)
# [9] = single s.c. 10 nmol kg^−1, n = 8
# [10] = single s.c. 30 nmol kg^−1, n = 8
# [11] = single s.c. 90 nmol kg^−1, n = 8
# Sequence of HSA (P02768 25-609): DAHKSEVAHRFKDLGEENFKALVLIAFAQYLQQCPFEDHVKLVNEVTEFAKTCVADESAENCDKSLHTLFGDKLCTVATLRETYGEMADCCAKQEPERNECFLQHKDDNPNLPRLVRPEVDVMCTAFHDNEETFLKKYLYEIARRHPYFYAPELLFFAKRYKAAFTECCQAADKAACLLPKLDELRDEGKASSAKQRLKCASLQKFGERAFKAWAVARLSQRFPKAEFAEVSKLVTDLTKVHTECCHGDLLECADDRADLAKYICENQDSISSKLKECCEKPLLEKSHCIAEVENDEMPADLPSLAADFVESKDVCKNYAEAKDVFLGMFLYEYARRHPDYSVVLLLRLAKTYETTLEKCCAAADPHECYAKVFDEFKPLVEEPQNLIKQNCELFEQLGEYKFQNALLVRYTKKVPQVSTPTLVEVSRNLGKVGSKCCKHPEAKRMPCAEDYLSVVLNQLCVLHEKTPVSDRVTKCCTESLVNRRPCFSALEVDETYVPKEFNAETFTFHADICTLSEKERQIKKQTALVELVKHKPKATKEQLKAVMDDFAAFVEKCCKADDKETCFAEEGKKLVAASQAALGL
substance,measurement,setting,value
{FITC-Ahx}-EK(Myristoyl)YEEYEGGGGSGGGGSFNPRH[Aib]EGTFTSDVSSYLEGQAAKEFIAWLVKGRG (N-terminus assumed) [PES04],k a,[1],1240 M⁻¹ s⁻¹
same,k d,[1],0.0332 s⁻¹
same,Kd,[1],26.7 µM
{FITC-Ahx}-EK(Palmitoyl)YEEYEGGGGSGGGGSFNPRH[Aib]EGTFTSDVSSYLEGQAAKEFIAWLVKGRG (N-terminus assumed) [PES05],k a,[1],8900 M⁻¹ s⁻¹
same,k d,[1],0.0722 s⁻¹
same,Kd,[1],8.11 µM
{FITC-Ahx}-EK(Stearoyl)YEEYEGGGGSGGGGSFNPRH[Aib]EGTFTSDVSSYLEGQAAKEFIAWLVKGRG (N-terminus assumed) [PES06],k a,[1],18800 M⁻¹ s⁻¹
same,k d,[1],0.0922 s⁻¹
same,Kd,[1],4.9 µM
{FITC-Ahx}-EYEEK(Myristoyl)YEGGGGSGGGGSFNPRH[Aib]EGTFTSDVSSYLEGQAAKEFIAWLVKGRG (N-terminus assumed) [PES13],k a,[1],11000 M⁻¹ s⁻¹
same,k d,[1],0.00422 s⁻¹
same,Kd,[1],0.383 µM
same,half-life at 1 mg L^−1,[2]; human plasma with HSA,68.7 h
same,half-life at 1 mg L^−1,[2]; [8],64.4 h
{FITC-Ahx}-EYEEK(Palmitoyl)YEGGGGSGGGGSFNPRH[Aib]EGTFTSDVSSYLEGQAAKEFIAWLVKGRG (N-terminus assumed) [PES14],k a,[1],14500 M⁻¹ s⁻¹
same,k d,[1],0.0101 s⁻¹
same,Kd,[1],0.696 µM
same,half-life at 1 mg L^−1,[2]; human plasma with HSA,> 72 h
same,half-life at 1 mg L^−1,[2]; [8],60.1 h
same,glucose AUC in OGTT,"[3]; single s.c. 90 nmol kg^−1, AUC0–120 min",780.17 nmol/L/min
same,glucose AUC in OGTT,"[3]; single s.c. 150 nmol kg^−1, AUC0–120 min",738.56 nmol/L/min
same,AUC-lowering percentage in third OGTT (144–146 h) versus placebo,[4]; [9],22.1%
same,AUC-lowering percentage in third OGTT (144–146 h) versus placebo,[4]; [10],31.0%
same,AUC-lowering percentage in third OGTT (144–146 h) versus placebo,[4]; [11],44.7%
same,time hypoglycemic effects maintained,[5]; single s.c. 10 nmol kg^−1,more than 120 h
same,decrease of BGL AUC for 0–192 h compared with saline,[5]; [9],38.4%
same,time hypoglycemic effects maintained,[5]; single s.c. 30 nmol kg^−1,> 168 h
same,decrease of BGL AUC for 0–192 h compared with saline,[5]; [10],49.3%
same,duration for BGLs rebound over 8.35 mmol L^−1,[5]; [10],22.3 h
same,time hypoglycemic effects maintained,[5]; single s.c. 90 nmol kg^−1,> 216 h
same,decrease of BGL AUC for 0–192 h compared with saline,[5]; [11],65.0%
same,duration for BGLs rebound over 8.35 mmol L^−1,[5]; [11],50.8 h
same,time for BGLs to reach the normoglycemic value,[5]; single s.c. 30 and 90 nmol kg^−1,≤ 2 h
same,half-life,[6]; 10 nmol kg^−1,62.6 h
same,half-life,[6]; 30 nmol kg^−1,78.8 h
same,half-life,[6]; 90 nmol kg^−1,95.1 h
same,ALT,"[7]; 10 nM kg^−1, mean ± SD n = 8",59.2 ± 2.8 IU L^−1
same,AST,"[7]; 10 nM kg^−1, mean ± SD n = 8",158 ± 12.2 IU L^−1
same,HDL,"[7]; 10 nM kg^−1, mean ± SD n = 8",2.5 ± 0.6 mmol/L
same,LDL,"[7]; 10 nM kg^−1, mean ± SD n = 8",1.6 ± 0.3 mmol/L
same,LDL/HDL,"[7]; 10 nM kg^−1, mean ± SD n = 8",0.64 ± 0.19
same,TC,"[7]; 10 nM kg^−1, mean ± SD n = 8",4.8 ± 0.6 mmol/L
same,TG,"[7]; 10 nM kg^−1, mean ± SD n = 8",1.1 ± 0.1 mmol/L
same,ALT,"[7]; 30 nM kg^−1, mean ± SD n = 8",55.0 ± 4.0 IU L^−1
same,AST,"[7]; 30 nM kg^−1, mean ± SD n = 8",140 ± 9.9 IU L^−1
same,HDL,"[7]; 30 nM kg^−1, mean ± SD n = 8",2.5 ± 0.5 mmol/L
same,LDL,"[7]; 30 nM kg^−1, mean ± SD n = 8",1.4 ± 0.2 mmol/L
same,LDL/HDL,"[7]; 30 nM kg^−1, mean ± SD n = 8",0.44 ± 0.15
same,TC,"[7]; 30 nM kg^−1, mean ± SD n = 8",4.4 ± 0.3 mmol/L
same,TG,"[7]; 30 nM kg^−1, mean ± SD n = 8",1.0 ± 0.7 mmol/L
same,area and number of pancreatic islets,"[7]; db/db mice, 8 weeks, H&E staining, compared with saline",increased
same,reduction of LDL/HDL ratio,"[7]; db/db mice, after 8 week exposure",up to 47%
same,insulin immunoreactivity,"[7]; db/db mice, chronic treatment 8 weeks, pancreas sections",preserved proper insulin immunoreactivity
same,decrease of OGTT AUC after 8 week treatment compared with day 0,"[7]; db/db mice, twice-weekly s.c. 10 nmol kg^−1, 8 weeks",17.1%
same,decrease of OGTT AUC after 8 week treatment compared with day 0,"[7]; db/db mice, twice-weekly s.c. 30 nmol kg^−1, 8 weeks",28.9%
same,decrease of OGTT AUC after 8 week treatment compared with day 0,"[7]; db/db mice, twice-weekly s.c. 90 nmol kg^−1, 8 weeks",58.2%
same,"body weight gain, food intake and fat%","[7]; db/db mice, twice-weekly s.c. 10, 30 and 90 nmol kg^−1, 56 days, vs saline",obviously reduction
{FITC-Ahx}-EYEEK(Stearoyl)YEGGGGSGGGGSFNPRH[Aib]EGTFTSDVSSYLEGQAAKEFIAWLVKGRG (N-terminus assumed) [PES15],k a,[1],21800 M⁻¹ s⁻¹
same,k d,[1],0.0112 s⁻¹
same,Kd,[1],0.512 µM
same,half-life at 1 mg L^−1,[2]; human plasma with HSA,56.5 h
same,half-life at 1 mg L^−1,[2]; [8],48.5 h
{FITC-Ahx}-EYEEYEK(Myristoyl)GGGGSGGGGSFNPRH[Aib]EGTFTSDVSSYLEGQAAKEFIAWLVKGRG (N-terminus assumed) [PES19],k a,[1],2500 M⁻¹ s⁻¹
same,k d,[1],0.0222 s⁻¹
same,Kd,[1],8.73 µM
{FITC-Ahx}-EYEEYEK(Palmitoyl)GGGGSGGGGSFNPRH[Aib]EGTFTSDVSSYLEGQAAKEFIAWLVKGRG (N-terminus assumed) [PES20],k a,[1],3180 M⁻¹ s⁻¹
same,k d,[1],0.0534 s⁻¹
same,Kd,[1],16.8 µM
{FITC-Ahx}-EYEEYEK(Stearoyl)GGGGSGGGGSFNPRH[Aib]EGTFTSDVSSYLEGQAAKEFIAWLVKGRG (N-terminus assumed) [PES21],k a,[1],11400 M⁻¹ s⁻¹
same,k d,[1],0.036 s⁻¹
same,Kd,[1],3.16 µM
{FITC-Ahx}-EYEEYK(Myristoyl)EGGGGSGGGGSFNPRH[Aib]EGTFTSDVSSYLEGQAAKEFIAWLVKGRG (N-terminus assumed) [PES16],k a,[1],11000 M⁻¹ s⁻¹
same,k d,[1],0.0192 s⁻¹
same,Kd,[1],1.74 µM
{FITC-Ahx}-EYEEYK(Palmitoyl)EGGGGSGGGGSFNPRH[Aib]EGTFTSDVSSYLEGQAAKEFIAWLVKGRG (N-terminus assumed) [PES17],k a,[1],12000 M⁻¹ s⁻¹
same,k d,[1],0.0627 s⁻¹
same,Kd,[1],5.21 µM
{FITC-Ahx}-EYEEYK(Stearoyl)EGGGGSGGGGSFNPRH[Aib]EGTFTSDVSSYLEGQAAKEFIAWLVKGRG (N-terminus assumed) [PES18],k a,[1],11400 M⁻¹ s⁻¹
same,k d,[1],0.036 s⁻¹
same,Kd,[1],3.16 µM
{FITC-Ahx}-EYEK(Myristoyl)EYEGGGGSGGGGSFNPRH[Aib]EGTFTSDVSSYLEGQAAKEFIAWLVKGRG (N-terminus assumed) [PES10],k a,[1],12900 M⁻¹ s⁻¹
same,k d,[1],0.0328 s⁻¹
same,Kd,[1],2.54 µM
{FITC-Ahx}-EYEK(Palmitoyl)EYEGGGGSGGGGSFNPRH[Aib]EGTFTSDVSSYLEGQAAKEFIAWLVKGRG (N-terminus assumed) [PES11],k a,[1],8380 M⁻¹ s⁻¹
same,k d,[1],0.0782 s⁻¹
same,Kd,[1],9.33 µM
{FITC-Ahx}-EYEK(Stearoyl)EYEGGGGSGGGGSFNPRH[Aib]EGTFTSDVSSYLEGQAAKEFIAWLVKGRG (N-terminus assumed) [PES12],k a,[1],21700 M⁻¹ s⁻¹
same,k d,[1],0.0531 s⁻¹
same,Kd,[1],2.45 µM
{FITC-Ahx}-EYK(Myristoyl)EEYEGGGGSGGGGSFNPRH[Aib]EGTFTSDVSSYLEGQAAKEFIAWLVKGRG (N-terminus assumed) [PES07],k a,[1],8240 M⁻¹ s⁻¹
same,k d,[1],0.0632 s⁻¹
same,Kd,[1],7.61 µM
{FITC-Ahx}-EYK(Palmitoyl)EEYEGGGGSGGGGSFNPRH[Aib]EGTFTSDVSSYLEGQAAKEFIAWLVKGRG (N-terminus assumed) [PES08],k a,[1],26700 M⁻¹ s⁻¹
same,k d,[1],0.0942 s⁻¹
same,Kd,[1],3.53 µM
{FITC-Ahx}-EYK(Stearoyl)EEYEGGGGSGGGGSFNPRH[Aib]EGTFTSDVSSYLEGQAAKEFIAWLVKGRG (N-terminus assumed) [PES09],k a,[1],12100 M⁻¹ s⁻¹
same,k d,[1],0.0531 s⁻¹
same,Kd,[1],4.32 µM
{FITC-Ahx}-K(Myristoyl)EYEEYEGGGGSGGGGSFNPRH[Aib]EGTFTSDVSSYLEGQAAKEFIAWLVKGRG (N-terminus assumed) [PES01],k a,[1],6900 M⁻¹ s⁻¹
same,k d,[1],0.0182 s⁻¹
same,Kd,[1],2.66 µM
{FITC-Ahx}-K(Stearoyl)EYEEYEGGGGSGGGGSFNPRH[Aib]EGTFTSDVSSYLEGQAAKEFIAWLVKGRG (N-terminus assumed) [PES03],k a,[1],12800 M⁻¹ s⁻¹
same,k d,[1],0.0322 s⁻¹
same,Kd,[1],2.51 µM
